# Reference: ChEMBL document CHEMBL2169747, “Synthesis and biological properties of highly sequence-specific-alkylating N-methylpyrrole-N-methylimidazole polyamide conjugates” (J Med Chem, 2012)
# Activity calls are given as the source filed them. No cut-off for these calls is given here.
# How the values were obtained:
# A549 [1] = experiment: Upregulation of FDXR gene expression in human A549 cells at 100 nM after 12 hrs by microarray analysis relative to control; type: functional
# Outline: (§1)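 4 ×10^5 A549 cells seeded per 60 mm dish and treated 12 h with conjugate (21, 26, 34 or 100 nM) in medium; control medium contained 0.1% DMSO, with conjugates added as 0.1% DMSO solutions. Whole human genome (~25 000 genes) expression profiled by microarray against the DMSO control. A549 culture: RPMI-1640 with 10% heat-inactivated FBS, penicillin/streptomycin, 37 °C, 5% CO2.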
# A549 [2] = experiment: Downregulation of UVRAG gene expression in human A549 cells at 100 nM after 12 hrs by microarray analysis relative to control; type: functional
# Outline: (§2)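 A549 cells (RPMI-1640, 10% heat-inactivated FBS, penicillin/streptomycin, 37 °C, 5% CO2) seeded at 4 × 10^5 per 60 mm dish. Exposed 12 h to conjugate at 21, 26, 34 or 100 nM in medium with 0.1% DMSO, against 0.1% DMSO control. Whole-genome (~25 000 genes) expression profiled by microarray.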
# A549 [3] = experiment: Downregulation of FAF1 gene expression in human A549 cells at 100 nM after 12 hrs by microarray analysis relative to control; type: functional
# Outline: (§3)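 A549 cells, 4 × 10^5 per 60 mm dish, were exposed to conjugate for 12 h in medium with 0.1% DMSO; vehicle control was 0.1% DMSO. Whole human genome (~25 000 genes) expression was profiled by microarray and expression compared with the control.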
# A549 [4] = experiment: Downregulation of ELP4 gene expression in human A549 cells at 100 nM after 12 hrs by microarray analysis relative to control; type: functional; outline: as §3
# A549 [5] = experiment: Upregulation of BTG2 gene expression in human A549 cells at 100 nM after 12 hrs by microarray analysis relative to control; type: functional; outline: as §2
# A549 [6] = experiment: Downregulation of NCOA1 gene expression in human A549 cells at 100 nM after 12 hrs by microarray analysis relative to control; type: functional; outline: as §3
# A549 [7] = experiment: Downregulation of SEMA3A gene expression in human A549 cells at 100 nM after 12 hrs by microarray analysis relative to control; type: functional; outline: as §2
# A549 [8] = experiment: Downregulation of PDE7B gene expression in human A549 cells at 100 nM after 12 hrs by microarray analysis relative to control; type: functional; outline: as §2
# A549 [9] = experiment: Downregulation of DYM gene expression in human A549 cells at 100 nM after 12 hrs by microarray analysis relative to control; type: functional; outline: as §3
# A549 [10] = experiment: Upregulation of CDKN1A gene expression in human A549 cells at 100 nM after 12 hrs by microarray analysis relative to control; type: functional; outline: as §1
# PC-3 = experiment: Cytotoxicity against human PC3 cells assessed as cell growth inhibition after 48 hrs by microplate reader analysis; type: functional, cell-based; conditions: PC-3, 48 h
# Outline: (§4)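 Medium was RPMI-1640 for EBC-1, A549 and DU145, and DMEM for PC-3, SK-N-SH and K562. Both media had 10% heat-inactivated FBS plus penicillin/streptomycin; cells were kept at 37 °C, 5% CO2. Cells were seeded at 5000/well and given compound from DMSO stock (final 0.1% DMSO) for 48 h. Viability was read by WST-8 colorimetry, absorbance at 450 and 600 nm, and IC50 determined.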
# K562 = experiment: Cytotoxicity against human K562 cells assessed as cell growth inhibition after 48 hrs by microplate reader analysis; type: functional, cell-based; conditions: K562, 48 h; outline: as §4
# A549 [11] = experiment: Upregulation of HES2 gene expression in human A549 cells at 100 nM after 12 hrs by microarray analysis relative to control; type: functional; outline: as §1
# A549 [12] = experiment: Downregulation of NP_112224.1 gene expression in human A549 cells at 100 nM after 12 hrs by microarray analysis relative to control; type: functional; outline: as §3
# Nucleic Acid = experiment: Induction of 208-bp PCR fragment DNA cleavage at 10 to 200 nM after 12 h by PAGE analysis
# A549 [13] = experiment: Upregulation of U124 gene expression in human A549 cells at 100 nM after 12 hrs by microarray analysis relative to control; type: functional; outline: as §1
# A549 [14] = experiment: Downregulation of Q8TC78 gene expression in human A549 cells at 100 nM after 12 hrs by microarray analysis relative to control; type: functional; outline: as §2
# A549 [15] = experiment: Cytotoxicity against human A549 cells assessed as cell growth inhibition after 48 hrs by microplate reader analysis; type: functional, cell-based; conditions: A549, 48 h; outline: as §4
# A549 [16] = experiment: Downregulation of PTPRK gene expression in human A549 cells at 100 nM after 12 hrs by microarray analysis relative to control; type: functional; outline: as §2
# A549 [17] = experiment: Downregulation of XRCC4 gene expression in human A549 cells at 100 nM after 12 hrs by microarray analysis relative to control; type: functional; outline: as §2
# A549 [18] = experiment: Downregulation of NP_056993.2 gene expression in human A549 cells at 100 nM after 12 hrs by microarray analysis relative to control; type: functional; outline: as §3
# A549 [19] = experiment: Upregulation of NPPC gene expression in human A549 cells at 100 nM after 12 hrs by microarray analysis relative to control; type: functional; outline: as §1
# A549 [20] = experiment: Upregulation of GADD45A gene expression in human A549 cells at 100 nM after 12 hrs by microarray analysis relative to control; type: functional; outline: as §1
# A549 [21] = experiment: Upregulation of MDM2 gene expression in human A549 cells at 100 nM after 12 hrs by microarray analysis relative to control; type: functional; outline: as §1
# A549 [22] = experiment: Downregulation of NP_060504.1 gene expression in human A549 cells at 100 nM after 12 hrs by microarray analysis relative to control; type: functional; outline: as §3
# A549 [23] = experiment: Downregulation of NP_653244.1 gene expression in human A549 cells at 100 nM after 12 hrs by microarray analysis relative to control; type: functional; outline: as §2
# A549 [24] = experiment: Downregulation of FUT8 gene expression in human A549 cells at 100 nM after 12 hrs by microarray analysis relative to control; type: functional; outline: as §3
# A549 [25] = experiment: Downregulation of RPS6KC1 gene expression in human A549 cells at 100 nM after 12 hrs by microarray analysis relative to control; type: functional; outline: as §2
# A549 [26] = experiment: Upregulation of BBC3 gene expression in human A549 cells at 100 nM after 12 hrs by microarray analysis relative to control; type: functional; outline: as §2
# A549 [27] = experiment: Downregulation of EFA6R gene expression in human A549 cells at 100 nM after 12 hrs by microarray analysis relative to control; type: functional; outline: as §3
# [28] = Cytotoxicity against human EBC1 cells assessed as cell growth inhibition after 48 hrs by microplate reader analysis; type: functional, cell-based; conditions: EBC-1, 48 h; outline: as §4
# SK-N-SH = experiment: Cytotoxicity against human SK-N-SH cells assessed as cell growth inhibition after 48 hrs by microplate reader analysis; type: functional, cell-based; outline: as §4
# A549 [29] = experiment: Downregulation of SUPT3H gene expression in human A549 cells at 100 nM after 12 hrs by microarray analysis relative to control; type: functional; outline: as §2
# DU-145 = experiment: Cytotoxicity against human DU145 cells assessed as cell growth inhibition after 48 hrs by microplate reader analysis; type: functional, cell-based; conditions: DU-145, 48 h; outline: as §4
# A549 [30] = experiment: Downregulation of GULP1 gene expression in human A549 cells at 100 nM after 12 hrs by microarray analysis relative to control; type: functional; outline: as §3
# A549 [31] = experiment: Upregulation of RRAD gene expression in human A549 cells at 100 nM after 12 hrs by microarray analysis relative to control; type: functional; outline: as §1
# A549 [32] = experiment: Downregulation of TCF12 gene expression in human A549 cells at 100 nM after 12 hrs by microarray analysis relative to control; type: functional; outline: as §2
structure (smiles),measurement,setting,value
CC(=O)Nc1cn(C)c(C(=O)Nc2cn(C)c(C(=O)Nc3cc(C(=O)NCCC(=O)Nc4cc(C(=O)NCCCC(=O)Nc5cn(C)c(C(=O)NCCC(=O)Nc6cc(C(=O)Nc7ccc8[nH]c(C(=O)N9CC(CCl)c%10c9cc(O)c9ccccc%109)cc8c7)n(C)c6)n5)n(C)c4)n(C)c3)n2)n1 (racemic),fold change (FC),A549 [1],8.2
same,fold change (FC),A549 [2],0.066
same,fold change (FC),A549 [3],0.071
same,fold change (FC),A549 [4],0.045
same,fold change (FC),A549 [5],13
same,fold change (FC),A549 [6],0.068
same,fold change (FC),A549 [7],0.063
same,fold change (FC),A549 [8],0.064
same,fold change (FC),A549 [9],0.08
same,fold change (FC),A549 [10],9
same,IC50,PC-3,29.5 nM
same,IC50,K562,15.5 nM
same,fold change (FC),A549 [11],19.2
same,fold change (FC),A549 [12],0.058
same,Activity,Nucleic Acid,Active
same,fold change (FC),A549 [13],10.3
same,fold change (FC),A549 [14],0.056
same,IC50,A549 [15],100 nM
same,fold change (FC),A549 [16],0.026
same,fold change (FC),A549 [17],0.067
same,fold change (FC),A549 [18],0.076
same,fold change (FC),A549 [19],10.5
same,fold change (FC),A549 [20],8.3
same,fold change (FC),A549 [21],15.6
same,fold change (FC),A549 [22],0.068
same,fold change (FC),A549 [23],0.061
same,fold change (FC),A549 [24],0.035
same,fold change (FC),A549 [25],0.038
same,fold change (FC),A549 [26],10.7
same,fold change (FC),A549 [27],0.058
same,IC50,[28],550 nM
same,IC50,SK-N-SH,129 nM
same,fold change (FC),A549 [29],0.052
same,IC50,DU-145,11.2 nM
same,fold change (FC),A549 [30],0.062
same,fold change (FC),A549 [31],11.2
same,fold change (FC),A549 [32],0.074
